From ChEMBL document CHEMBL1153396, “Carbonic anhydrase inhibitors. Inhibition of the beta-class enzymes from the fungal pathogens Candida albicans and Cryptococcus neoformans with aliphatic and aromatic carboxylates” (Bioorg Med Chem, 2009) come the findings set out here.

A word on the Ki: it is the dissociation constant of the complex between target and ligand, obtained from inhibition or displacement.

The target in one experiment is T1, Carbonic anhydrase (Candida albicans (strain SC5314 / ATCC MYA-2876) (Yeast), UniProt Q5AJ71).
T1 sequence (Q5AJ71 whole entry): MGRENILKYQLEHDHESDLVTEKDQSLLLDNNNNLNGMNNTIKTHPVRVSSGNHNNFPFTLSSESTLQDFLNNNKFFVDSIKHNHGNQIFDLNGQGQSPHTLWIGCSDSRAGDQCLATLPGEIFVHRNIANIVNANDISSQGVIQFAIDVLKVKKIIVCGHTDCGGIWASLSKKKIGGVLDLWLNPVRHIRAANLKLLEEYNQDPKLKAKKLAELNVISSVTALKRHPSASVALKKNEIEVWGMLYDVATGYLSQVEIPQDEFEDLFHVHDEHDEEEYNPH
Put plainly: Inhibition of Candida albicans Nce103. An outline of the steps: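 Recombinant purified C. albicans Nce103. Stopped-flow CO2 hydration assay with phenol red indicator (0.2 mM) read at 557 nm. Tris buffer pH 8.3 with 20 mM Na2SO4 or NaClO4 for ionic strength. CO2 1.7–17 mM. Initial rates over 10–100 s, uncatalyzed rate subtracted. Enzyme and inhibitor preincubated 15 min at room temperature. Ki by non-linear least squares from three assays.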
`O=C(O)c1c(F)c(F)cc(F)c1F` came in with a Ki of 61.6 µM.

In turn, `O=C([O-])C[C@H](O)C(=O)[O-].[Na+].[Na+]` returned a Ki of 87.7 µM.

`C[C@H](O)C(=O)[O-].[Na+]` yielded a Ki of 46.8 µM.

`O=C([O-])CC(=O)[O-].[Na+].[Na+]` [DISODIUM MALONATE]: affinity was put at a Ki of 26.3 µM.

Compound `CC(=O)C(=O)O` [PYRUVATE SODIUM] registered an inhibition constant Ki of 106 µM.

Compound `CC(=O)[O-].[Na+]` [SODIUM ACETATE] came in with an inhibition constant Ki of 36 µM.

`O=C([O-])c1ccccc1.[Na+]` [SODIUM BENZOATE] registered a Ki of 24.4 µM.

Compound `CCCC(=O)[O-].[Na+]` [SODIUM BUTYRATE] registered a Ki of 26.9 µM.

`O=C([O-])CC(O)(CC(=O)[O-])C(=O)[O-].[Na+].[Na+].[Na+]` [SODIUM CITRATE] registered a Ki of 39.1 µM.

`O=C[O-].[Na+]` [SODIUM FORMATE]: the inhibition constant (Ki) is 35.1 µM.

`O=C([O-])/C=C\C(=O)[O-].[Na+].[Na+]` [SODIUM MALEATE] gave a Ki of 8.6 µM.

As for `O=C([O-])C(=O)[O-].[Na+].[Na+]` [SODIUM OXALATE], the affinity, expressed as Ki, was 37.7 µM.

The compound `CCC(=O)[O-].[Na+]` [SODIUM PROPIONATE] gave a Ki of 51.5 µM.

The compound `CCCCC(=O)[O-].[Na+]` [SODIUM VALERATE] registered a Ki of 94 µM.

Target in a further experiment: not listed separately
Kind of experiment: Inhibition of Cryptococcus neoformans Can2. An outline of the steps:
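Recombinant purified Can2. Stopped-flow CO2 hydration assay read with 0.2 mM phenol red at 557 nm, in TRIS pH 8.3 with 20 mM NaClO4 or Na2SO4 for ionic strength. Initial rates followed over 10–100 s, CO2 1.7–17 mM, uncatalyzed rate subtracted. Enzyme and inhibitor preincubated 15 min at room temperature. Ki from non-linear least squares, mean of at least three determinations.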
Compound `O=C(O)c1c(F)c(F)cc(F)c1F` showed an inhibitory constant (Ki) of 49.1 µM.

The compound `O=C([O-])C[C@H](O)C(=O)[O-].[Na+].[Na+]` showed a Ki of 899 µM.

Compound `C[C@H](O)C(=O)[O-].[Na+]` had a Ki of 953 µM.

With `O=C([O-])CC(=O)[O-].[Na+].[Na+]` [DISODIUM MALONATE], the affinity, expressed as Ki, was 793 µM.

`CC(=O)C(=O)O` [PYRUVATE SODIUM] returned an inhibitory constant (Ki) of 787 µM.

For the compound `CC(=O)[O-].[Na+]` [SODIUM ACETATE], the affinity, expressed as Ki, was 7.3 µM.

For the compound `O=C([O-])c1ccccc1.[Na+]` [SODIUM BENZOATE], affinity was put at a Ki of 1270 µM.

Compound `CCCC(=O)[O-].[Na+]` [SODIUM BUTYRATE] gave a Ki of 225 µM.

As for `O=C([O-])CC(O)(CC(=O)[O-])C(=O)[O-].[Na+].[Na+].[Na+]` [SODIUM CITRATE], the inhibition constant (Ki) was 88.6 µM.

As to `O=C[O-].[Na+]` [SODIUM FORMATE], the inhibition constant (Ki) was found to be 53.5 µM.

`O=C([O-])/C=C\C(=O)[O-].[Na+].[Na+]` [SODIUM MALEATE] yielded a Ki of 8.7 µM.

In turn, `O=C([O-])C(=O)[O-].[Na+].[Na+]` [SODIUM OXALATE] returned an inhibition constant (Ki) of 67.7 µM.

`CCC(=O)[O-].[Na+]` [SODIUM PROPIONATE]: the affinity, expressed as Ki, was 404 µM.

The compound `CCCCC(=O)[O-].[Na+]` [SODIUM VALERATE] came in with a Ki of 42.8 µM.

For the next experiment, the target named is Carbonic anhydrase 2 (Homo sapiens, UniProt P00918). Kind of experiment: Inhibition of human carbonic anhydrase2.
`O=C([O-])C[C@H](O)C(=O)[O-].[Na+].[Na+]`: the affinity corresponds to a Ki of 1870 µM.

In turn, `C[C@H](O)C(=O)[O-].[Na+]` registered an inhibition constant (Ki) of 3220 µM.

As to `CCCC(=O)[O-].[Na+]` [SODIUM BUTYRATE], affinity was put at a Ki of 1030 µM.

Regarding `O=C([O-])/C=C\C(=O)[O-].[Na+].[Na+]` [SODIUM MALEATE], affinity was put at a Ki of 989 µM.

`CCC(=O)[O-].[Na+]` [SODIUM PROPIONATE] had an inhibitory constant (Ki) of 960 µM.

For `CCCCC(=O)[O-].[Na+]` [SODIUM VALERATE], affinity was put at a Ki of 257 µM.
